Activity calls are given as the source filed them. The rule behind the calls is not given here. Where only a bound is given, the exact number is not on record here.

The target in the first test is T1, C-C chemokine receptor type 2 (Homo sapiens, UniProt P41597). The experiment in a line: Displacement of [125I]MCP1 from human CCR2b in THP1 cells. It is filed as cell-based, THP-1.
Conditions: not given
The gist of the method:
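Radioligand competition with [125I]-MCP-1 on THP-1 cells. IC50 taken from dose-response curves built from duplicate points; where SD is given, value is mean of at least three independent experiments.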
Target sequence in this assay (P41597 whole entry): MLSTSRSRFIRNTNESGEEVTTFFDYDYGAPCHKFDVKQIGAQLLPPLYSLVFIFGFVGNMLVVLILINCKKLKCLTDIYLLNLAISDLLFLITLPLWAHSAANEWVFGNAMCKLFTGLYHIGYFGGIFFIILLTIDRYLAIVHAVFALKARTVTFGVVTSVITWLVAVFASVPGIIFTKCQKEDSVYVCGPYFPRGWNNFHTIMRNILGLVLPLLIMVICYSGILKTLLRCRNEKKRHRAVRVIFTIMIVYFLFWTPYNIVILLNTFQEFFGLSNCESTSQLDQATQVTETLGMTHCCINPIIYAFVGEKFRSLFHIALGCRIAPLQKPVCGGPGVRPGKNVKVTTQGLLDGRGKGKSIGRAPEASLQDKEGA
As usually defined, the IC50 is the concentration that inhibits the measured activity by half. In the case of `COc1ccc(CN2CC[C@@H](NC(=O)CNC(=O)c3cc(C(F)(F)F)ccc3N)C2)cc1N`, the IC50 is 5.3 nM.
On the same count and under the same terms, as for `CSc1ccc(CN2CC[C@@H](NC(=O)CNC(=O)c3cccc(C(F)(F)F)c3)C2)cc1`, the figure is 204 nM; as for `Nc1ccc([N+](=O)[O-])cc1C(=O)NCC(=O)N[C@@H]1CCN(Cc2ccc(Cl)cc2)C1`, 208 nM; as for `COc1ccc(CN2CC[C@@H](NC(=O)CNC(=O)c3cc(C(F)(F)F)ccc3N)C2)cc1O`, 53 nM.
On the same count and under the same terms, the result for `Nc1cccc(C(=O)NCC(=O)N[C@@H]2CCN(Cc3ccc(Cl)cc3)C2)c1` reads greater than 10000 nM; that for `O=C(CNC(=O)c1cccc(C(F)(F)F)c1)N[C@@H]1CCN(Cc2ccc(F)cc2)C1`, 960 nM.
Same read-out and setting: as for `Cc1ccccc1C(=O)NCC(=O)N[C@@H]1CCN(Cc2ccc(Cl)cc2)C1`, the figure is greater than 10000 nM; as for `O=C(CNC(=O)c1cccc(C(F)(F)F)c1)N[C@@H]1CCN(Cc2ccc(Cl)cc2Cl)C1`, 300 nM; as for `Nc1cc(CN2CC[C@@H](NC(=O)CNC(=O)c3cc(C(F)(F)F)ccc3N)C2)ccc1Cl`, 4.1 nM.
Regarding `Nc1ccc(Cl)cc1C(=O)NCC(=O)N[C@@H]1CCN(Cc2ccc(Cl)cc2)C1`, the IC50 came to 730 nM.
Compound `Nc1ccc(OC(F)(F)F)cc1C(=O)NCC(=O)N[C@@H]1CCN(Cc2ccc(Cl)cc2)C1` yielded an IC50 of 88 nM.
Still for that read-out and setting: the result for `Nc1ccc(I)cc1C(=O)NCC(=O)N[C@@H]1CCN(Cc2ccc(Cl)cc2)C1` reads 308 nM.
Compound `O=C(CNC(=O)c1cccc(C(F)(F)F)c1)N[C@@H]1CCN(Cc2ccccc2Cl)C1` gave an IC50 of 630 nM.
The same measure, in the same setting: as for `O=C(CNC(=O)c1cccc(Cl)c1)N[C@@H]1CCN(Cc2ccc(Cl)cc2)C1`, the figure is 2400 nM; as for `O=C(CNC(=O)c1cccc(OC(F)(F)F)c1)N[C@@H]1CCN(Cc2ccc(Cl)cc2)C1`, 489 nM.
The same measure, in the same setting: the result for `COc1ccccc1CN1CC[C@@H](NC(=O)CNC(=O)c2cccc(C(F)(F)F)c2)C1` reads 1360 nM.
The same measure, in the same setting: the result for `Cc1ccc(CN2CC[C@@H](NC(=O)CNC(=O)c3cc(C(F)(F)F)ccc3N)C2)cc1` reads 20 nM; that for `N#Cc1cccc(C(=O)NCC(=O)N[C@@H]2CCN(Cc3ccc(Cl)cc3)C2)c1`, greater than 10000 nM; that for `COc1cccc(CN2CC[C@@H](NC(=O)CNC(=O)c3cccc(C(F)(F)F)c3)C2)c1`, 3170 nM.
The compound `COc1cccc(C(=O)NCC(=O)N[C@@H]2CCN(Cc3ccc(Cl)cc3)C2)c1` showed an IC50 greater than 10000 nM.
Same read-out and setting: as for `O=C(CNC(=O)c1ccccc1Cl)N[C@@H]1CCN(Cc2ccc(Cl)cc2)C1`, the figure is greater than 10000 nM; as for `O=C(CNC(=O)c1cccc(C(F)(F)F)c1)N[C@@H]1CCN(Cc2ccc(Br)cc2)C1`, 166 nM; as for `Cc1ccccc1CN1CC[C@@H](NC(=O)CNC(=O)c2cccc(C(F)(F)F)c2)C1`, 960 nM.
Same read-out and setting: as for `O=C(CNC(=O)c1cccc(C(F)(F)F)c1)N[C@@H]1CCN(Cc2ccc(O)cc2)C1`, the figure is 226 nM; as for `O=C(CNC(=O)c1cccc(Br)c1)N[C@@H]1CCN(Cc2ccc(Cl)cc2)C1`, 785 nM.
In turn, `Cc1ccc(CN2CC[C@@H](NC(=O)CNC(=O)c3cccc(C(F)(F)F)c3)C2)cc1` displayed an IC50 of 116 nM.
Same read-out and setting: the result for `COc1cc(CN2CC[C@@H](NC(=O)CNC(=O)c3cc(C(F)(F)F)ccc3N)C2)ccc1O` reads 39 nM.
Still for that read-out and setting: the result for `CCc1ccc(CN2CC[C@@H](NC(=O)CNC(=O)c3cc(C(F)(F)F)ccc3N)C2)cc1` reads 11 nM; that for `CCc1ccc(CN2CC[C@@H](NC(=O)CNC(=O)c3cccc(C(F)(F)F)c3)C2)cc1`, 59 nM.
The compound `Cc1ccc(C(=O)NCC(=O)N[C@@H]2CCN(Cc3ccc(Cl)cc3)C2)cc1` gave an IC50 of 10000 nM.
On the same count and under the same terms, as for `O=C(CNC(=O)c1cccc(C(F)(F)F)c1)N[C@@H]1CCN(Cc2ccccc2)C1`, the figure is 690 nM; as for `C=Cc1ccc(CN2CC[C@@H](NC(=O)CNC(=O)c3cccc(C(F)(F)F)c3)C2)cc1`, 121 nM.
The same measure, in the same setting: the result for `Cc1ccc(CN2CC[C@@H](NC(=O)CNC(=O)c3cc(C(F)(F)F)ccc3N)C2)cc1N` reads 6.1 nM; that for `COc1ccc(CN2CC[C@@H](NC(=O)CNC(=O)c3cc(C(F)(F)F)ccc3N)C2)cc1`, 20 nM.
Still for that read-out and setting: the result for `Nc1ccc(C(F)(F)F)cc1C(=O)NCC(=O)N[C@@H]1CCN(Cc2ccc(Cl)cc2Cl)C1` reads 96 nM.
For the compound `O=C(CNC(=O)c1cccc(C(F)(F)F)c1)N[C@@H]1CCN(Cc2cccc(Cl)c2)C1`, the IC50 is greater than 5000 nM.
Still for that read-out and setting: as for `Nc1ccccc1C(=O)NCC(=O)N[C@@H]1CCN(Cc2ccc(Cl)cc2)C1`, the figure is greater than 10000 nM; as for `CC(=O)Nc1ccc(CN2CC[C@@H](NC(=O)CNC(=O)c3cccc(C(F)(F)F)c3)C2)cc1`, 305 nM; as for `N#Cc1ccc(CN2CC[C@@H](NC(=O)CNC(=O)c3cccc(C(F)(F)F)c3)C2)cc1`, 2650 nM.
For `O=C(CNC(=O)c1cccc(C(F)(F)F)c1)N[C@@H]1CCN(Cc2ccc(OC(F)(F)F)cc2)C1`, the IC50 worked out at 610 nM.
Still for that read-out and setting: as for `O=C(CNC(=O)c1cccc(C(F)(F)F)c1)N[C@@H]1CCN(Cc2ccc([N+](=O)[O-])cc2)C1`, the figure is 1550 nM.
Same read-out and setting: the result for `Nc1ccc(Br)cc1C(=O)NCC(=O)N[C@@H]1CCN(Cc2ccc(Cl)cc2)C1` reads 643 nM; that for `O=C(CNC(=O)c1cccc(F)c1)N[C@@H]1CCN(Cc2ccc(Cl)cc2)C1`, 4330 nM; that for `O=C(CNC(=O)c1cccc(C(F)(F)F)c1)N[C@@H]1CCN(Cc2ccccc2-c2ccc3ccccc3c2)C1`, 759 nM.
The same measure, in the same setting: the result for `COc1ccc(CN2CC[C@@H](NC(=O)CNC(=O)c3cccc(C(F)(F)F)c3)C2)cc1` reads 114 nM; that for `Cc1cccc(CN2CC[C@@H](NC(=O)CNC(=O)c3cccc(C(F)(F)F)c3)C2)c1`, 3100 nM.
Turning to `Nc1cc(CN2CC[C@@H](NC(=O)CNC(=O)c3cc(C(F)(F)F)ccc3N)C2)ccc1O`, the IC50 is 14 nM.
With `O=C(CNC(=O)c1ccc(C(F)(F)F)cc1)N[C@@H]1CCN(Cc2ccc(Cl)cc2)C1`, the IC50 is greater than 5000 nM.
Still for that read-out and setting: the result for `O=C(CNC(=O)c1ccccc1C(F)(F)F)N[C@@H]1CCN(Cc2ccc(Cl)cc2)C1` reads greater than 10000 nM.
Still for that read-out and setting: as for `O=C(CNC(=O)c1ccc(Cl)cc1)N[C@@H]1CCN(Cc2ccc(Cl)cc2)C1`, the figure is greater than 5000 nM; as for `Nc1ccc(C(F)(F)F)cc1C(=O)NCC(=O)N[C@@H]1CCN(Cc2ccc(Cl)cc2)C1`, 26 nM; as for `O=C(CNC(=O)c1ccccc1)N[C@@H]1CCN(Cc2ccc(Cl)cc2)C1`, greater than 10000 nM.
The same measure, in the same setting: the result for `COc1cc(CN2CC[C@@H](NC(=O)CNC(=O)c3cccc(C(F)(F)F)c3)C2)ccc1O` reads 153 nM; that for `Cc1cccc(C(=O)NCC(=O)N[C@@H]2CCN(Cc3ccc(Cl)cc3)C2)c1`, 2380 nM; that for `Cc1ccc(CN2CC[C@@H](NC(=O)CNC(=O)c3cc(C(F)(F)F)ccc3N)C2)c(C)c1`, 3.2 nM.
Consider `Nc1ccc(C(F)(F)F)cc1C(=O)NCC(=O)N[C@@H]1CCN(Cc2ccc(O)cc2)C1`, for which the IC50 amounted to 42 nM.
For the compound `O=C(CNC(=O)c1cccc([N+](=O)[O-])c1)N[C@@H]1CCN(Cc2ccc(Cl)cc2)C1`, the IC50 is 832 nM.
On the same count and under the same terms, as for `C=Cc1ccc(CN2CC[C@@H](NC(=O)CNC(=O)c3cc(C(F)(F)F)ccc3N)C2)cc1`, the figure is 19 nM.

The target in another test is T1, C-C chemokine receptor type 2. Briefly: Antagonist activity at human CCR2 in THP1 cells assessed as inhibition of MCP1-induced calcium flux. It is filed as functional, cell-based, THP-1.
Conditions: not given
The gist of the method: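 THP-1 cells grown in HBSS loading buffer with 1% FBS and 20 mM HEPES, spun down, then loaded 30 min with Fluo-3 AM (2 million cells/mL, 4 µM dye, 20 mM HEPES, 0.1% BSA, 5 mM probenecid). Washed three times into HEPES/NaCl/glucose buffer with 2.5 mM probenecid, 1.25 mM CaCl2 and 0.1% BSA; 150,000 cells/well. Compound added 3 min before 10^-7 M human MCP-1; intracellular Ca2+ read by FLIPR.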
Target sequence in this assay (P41597 whole entry): as above
For the compound `O=C(CNC(=O)c1cccc(C(F)(F)F)c1)N[C@@H]1CCN(Cc2ccc(O)cc2)C1`, the IC50 turned out to be 365 nM.
Same read-out and setting: as for `Cc1ccc(CN2CC[C@@H](NC(=O)CNC(=O)c3cccc(C(F)(F)F)c3)C2)cc1`, the figure is 64 nM; as for `CCc1ccc(CN2CC[C@@H](NC(=O)CNC(=O)c3cc(C(F)(F)F)ccc3N)C2)cc1`, 5.3 nM; as for `Nc1ccc(C(F)(F)F)cc1C(=O)NCC(=O)N[C@@H]1CCN(Cc2ccc(Cl)cc2)C1`, 23.1 nM.
Same read-out and setting: as for `Cc1ccc(CN2CC[C@@H](NC(=O)CNC(=O)c3cc(C(F)(F)F)ccc3N)C2)c(C)c1`, the figure is 7.5 nM.

The target is the same in the next test. Briefly: Antagonist activity at human CCR2 in THP1 cells assessed as inhibition of calcium flux in absence of MCP1. Conditions: THP-1. It is filed as functional, cell-based.
Target sequence in this assay (P41597 whole entry, looked up): as the sequence (P41597 whole entry) above
With `O=C(CNC(=O)c1cccc(C(F)(F)F)c1)N[C@@H]1CCN(Cc2ccc(O)cc2)C1`, the result was inactive.
Still for that read-out and setting: as for `Cc1ccc(CN2CC[C@@H](NC(=O)CNC(=O)c3cccc(C(F)(F)F)c3)C2)cc1`, the entry is “inactive”.
The same measure, in the same setting: the result for `CCc1ccc(CN2CC[C@@H](NC(=O)CNC(=O)c3cc(C(F)(F)F)ccc3N)C2)cc1` reads “inactive”.
On the same count and under the same terms, as for `Nc1ccc(C(F)(F)F)cc1C(=O)NCC(=O)N[C@@H]1CCN(Cc2ccc(Cl)cc2)C1`, the entry is “inactive”.
Turning to `Cc1ccc(CN2CC[C@@H](NC(=O)CNC(=O)c3cc(C(F)(F)F)ccc3N)C2)c(C)c1`, the result was inactive.

Another test addresses T2, C-C chemokine receptor type 1 (Homo sapiens) (UniProt P32246).
T2 sequence (whole entry): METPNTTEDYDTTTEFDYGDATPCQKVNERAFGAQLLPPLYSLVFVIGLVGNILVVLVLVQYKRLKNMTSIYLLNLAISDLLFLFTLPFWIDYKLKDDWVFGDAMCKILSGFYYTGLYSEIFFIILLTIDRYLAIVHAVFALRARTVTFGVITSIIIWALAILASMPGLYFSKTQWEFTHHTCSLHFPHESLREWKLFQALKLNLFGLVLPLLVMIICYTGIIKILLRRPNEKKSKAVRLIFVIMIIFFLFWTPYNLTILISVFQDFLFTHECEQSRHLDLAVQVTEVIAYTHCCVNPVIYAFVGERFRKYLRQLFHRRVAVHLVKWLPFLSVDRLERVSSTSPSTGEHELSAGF
The experiment in a line: Displacement of [125I]MIP-1alpha from human CCR1 in THP cells at 1 uM.
Conditions: not given
(Loss of bound radioactivity is the signal in a displacement assay; it reports binding, not function.)
As a reminder, the inhibition is the percentage by which the read-out fell short of the control. Read a high inhibition as a response far below the control. `Nc1ccc(C(F)(F)F)cc1C(=O)NCC(=O)N[C@@H]1CCN(Cc2ccc(Cl)cc2)C1` showed an inhibition of 25%.

In another test the target is T1, C-C chemokine receptor type 2. The experiment in a line: Displacement of [125I]MCP1 from human CCR2b in HEK293 cells. It is filed as cell-based.
Conditions: not given
The gist of the method:
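Competition for [125I]-MCP-1 binding on HEK293 cells transfected with human CCR2b receptor.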
Target sequence in this assay (P41597 whole entry): as the sequence (P41597 whole entry) above
Consider `Nc1ccc(C(F)(F)F)cc1C(=O)NCC(=O)N[C@@H]1CCN(Cc2ccc(Cl)cc2)C1`, for which the 50% inhibitory concentration (IC50) stood at 45 nM.

The target in a further test is T3, C-C chemokine receptor type 1 (Homo sapiens, UniProt P32246).
T3 sequence (P32246 whole entry): T2 sequence (whole entry)
Briefly: Displacement of [125I]MIP-1alpha from human CCR1 in THP cells.
Conditions: not given
In turn, `Nc1ccc(C(F)(F)F)cc1C(=O)NCC(=O)N[C@@H]1CCN(Cc2ccc(Cl)cc2)C1` gave an IC50 greater than 1000 nM.

The values are drawn from ChEMBL document CHEMBL1144032, “Potent antagonists of the CCR2b receptor. Part 3: SAR of the (R)-3-aminopyrrolidine series” (Bioorg Med Chem Lett, 2008).
